Data published in ChEMBL document CHEMBL1153576, “Novel ureas and thioureas of 15-membered azalides with antibacterial activity against key respiratory pathogens” (Eur J Med Chem, 2009).
Values after ≈ are worked out from the molar mass of the structure shown.

Key:
Type in all cases: functional
Staphylococcus aureus = assay: Antibacterial activity against Staphylococcus aureus ATCC 29213 after 16 to 22 hrs by broth microdilution method
In short: (§1)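 Broth microdilution per the CLSI approved standard (sixth edition), using two-fold serial dilutions of compound in Mueller–Hinton broth. Stocks at 5 mg/ml in DMF. Inoculum came from a direct colony suspension adjusted by turbidity to about 5 × 10⁴ CFU/well final. Trays were incubated at 35 °C for 16–22 h. MIC is the lowest concentration completely inhibiting growth (99% inhibition).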

Streptococcus pneumoniae [1] = assay: Antibacterial activity against erythromycin-susceptible Streptococcus pneumoniae after 16 to 22 hrs by broth microdilution method
In short: (§2)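 Streptococci tested by CLSI broth microdilution in Mueller–Hinton broth with 5% horse serum, using two-fold serial dilutions. Compounds were dissolved in DMF at 5 mg/ml (stock). Inoculum was a turbidity-adjusted direct colony suspension giving about 5 × 10⁴ CFU/well. Trays were held at 35 °C for 16–22 h. MIC is the lowest concentration completely inhibiting growth (99%).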

Streptococcus pneumoniae [2] = assay: Antibacterial activity against efflux-mediated macrolide-resistant Streptococcus pneumoniae after 16 to 22 hrs by broth microdilution method
In short: (§3)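 Two-fold serial dilutions in microdilution trays, following the CLSI dilution standard for aerobic bacteria. Medium was Mueller–Hinton broth with 5% horse serum for streptococci. Stocks were made at 5 mg/ml in DMF. Inoculum came from a direct colony suspension adjusted by turbidity to about 5 × 10⁴ CFU/well final. Incubation was at 35 °C for 16–22 h. MIC is the lowest concentration completely inhibiting growth (99% inhibition).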

Streptococcus pneumoniae [3] = assay: Antibacterial activity against constitutive macrolide-lincosamide-streptogramin-resistant Streptococcus pneumoniae after 16 to 22 hrs by broth microdilution method; in short: as §3
Streptococcus pyogenes [4] = assay: Antibacterial activity against erythromycin-susceptible Streptococcus pyogenes after 16 to 22 hrs by broth microdilution method; in short: as §2
Streptococcus pyogenes [5] = assay: Antibacterial activity against inducible macrolide-lincosamide-streptogramin-resistant Streptococcus pyogenes 16 to 22 hrs by broth microdilution method; in short: as §3
Streptococcus pyogenes [6] = assay: Antibacterial activity against efflux-mediated macrolide-resistance Streptococcus pyogenes after 16 to 22 hrs by broth microdilution method; in short: as §3
Moraxella catarrhalis = assay: Antibacterial activity against Moraxella catarrhalis ATCC 23246 after 16 to 22 hrs by broth dilution method; in short: as §1
Haemophilus influenzae = assay: Antibacterial activity against Haemophilus influenzae ATCC 49247 after 16 to 22 hrs by broth dilution method
In short: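 Microdilution trays following the CLSI standard, with two-fold serial dilutions in supplemented broth suited to H. influenzae. DMF stocks at 5 mg/ml. Inoculum prepared from a turbidity-adjusted direct colony suspension to about 5 × 10⁴ CFU/well final. Incubated at 35 °C for 16–22 h. MIC is the lowest concentration giving complete (99%) growth inhibition.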

Enterococcus faecalis = assay: Antibacterial activity against Enterococcus faecalis ATCC 29212 after 16 to 22 hrs by broth dilution method; in short: as §1
Escherichia coli = assay: Antibacterial activity against Escherichia coli ATCC 25922 after 16 to 22 hrs by broth dilution method; in short: as §1

Structure (SMILES) | MIC (Staphylococcus aureus) [µg/mL] | MIC (Streptococcus pneumoniae [1]) [µg/mL] | MIC (Streptococcus pneumoniae [2]) [µg/mL] | MIC (Streptococcus pneumoniae [3]) [µg/mL] | MIC (Streptococcus pyogenes [4]) [µg/mL] | MIC (Streptococcus pyogenes [5]) [µg/mL] | MIC (Streptococcus pyogenes [6]) [µg/mL] | MIC (Moraxella catarrhalis) [µg/mL] | MIC (Haemophilus influenzae) [µg/mL] | MIC (Enterococcus faecalis) [µg/mL] | MIC (Escherichia coli) [µg/mL]
CC[C@H]1OC(=O)[C@H](C)[C@@H](O[C@H]2C[C@@](C)(OC)[C@@H](O)[C@H](C)O2)[C@H](C)[C@@H](O[C@@H]2O[C@H](C)C[C@H](N(C)C)[C@H]2O)[C@](C)(O)C[C@@H](C)CN(CCCNC(=S)NCCc2ccccc2)[C@H](C)[C@@H](O)[C@]1(C)O | 1 (≈ 1.05 µM) | ≤ 0.125 | 8 (≈ 8.37 µM) | > 64 | ≤ 0.125 | 4 (≈ 4.19 µM) | 4 (≈ 4.19 µM) | 1 (≈ 1.05 µM) | 2 (≈ 2.09 µM) | 16 (≈ 16.7 µM) | 32 (≈ 33.5 µM)
CC[C@H]1OC(=O)[C@H](C)[C@@H](O[C@H]2C[C@@](C)(OC)[C@@H](O)[C@H](C)O2)[C@H](C)[C@@H](O[C@@H]2O[C@H](C)C[C@H](N(C)C)[C@H]2O)[C@](C)(O)C[C@@H](C)CN(CCCNC(=O)Nc2ccccc2)[C@H](C)[C@@H](O)[C@]1(C)O | 0.25 (≈ 0.274 µM) | ≤ 0.125 | 16 (≈ 17.6 µM) | > 64 | ≤ 0.125 | 4 (≈ 4.39 µM) | 16 (≈ 17.6 µM) | 2 (≈ 2.19 µM) | 8 (≈ 8.78 µM) | 16 (≈ 17.6 µM) | 8 (≈ 8.78 µM)
CC[C@H]1OC(=O)[C@H](C)[C@@H](O[C@H]2C[C@@](C)(OC)[C@@H](O)[C@H](C)O2)[C@H](C)[C@@H](O[C@@H]2O[C@H](C)C[C@H](N(C)C)[C@H]2O)[C@](C)(O)C[C@@H](C)CN(CCCNC(=S)Nc2ccccc2)[C@H](C)[C@@H](O)[C@]1(C)O | 0.5 (≈ 0.539 µM) | ≤ 0.125 | 16 (≈ 17.3 µM) | > 64 | ≤ 0.125 | 8 (≈ 8.63 µM) | 16 (≈ 17.3 µM) | 2 (≈ 2.16 µM) | 4 (≈ 4.31 µM) | 8 (≈ 8.63 µM) | 8 (≈ 8.63 µM)
CC[C@H]1OC(=O)[C@H](C)[C@@H](O[C@H]2C[C@@](C)(OC)[C@@H](O)[C@H](C)O2)[C@H](C)[C@@H](O[C@@H]2O[C@H](C)C[C@H](N(C)C)[C@H]2O)[C@](C)(O)C[C@@H](C)CN(CCCN(CCC#N)C(=O)NC(C)C)[C@H](C)[C@@H](O)[C@]1(C)O | 4 (≈ 4.3 µM) | ≤ 0.125 | 32 (≈ 34.4 µM) | > 64 | ≤ 0.125 | 32 (≈ 34.4 µM) | 32 (≈ 34.4 µM) | 0.5 (≈ 0.537 µM) | 4 (≈ 4.3 µM) | 64 (≈ 68.8 µM) | 16 (≈ 17.2 µM)
CC[C@H]1OC(=O)[C@H](C)[C@@H](O[C@H]2C[C@@](C)(OC)[C@@H](O)[C@H](C)O2)[C@H](C)[C@@H](O[C@@H]2O[C@H](C)C[C@H](N(C)C)[C@H]2O)[C@](C)(O)C[C@@H](C)CN(CCCNC(=O)NCc2ccccc2)[C@H](C)[C@@H](O)[C@]1(C)O | 0.5 (≈ 0.54 µM) | ≤ 0.125 | 16 (≈ 17.3 µM) | > 64 | ≤ 0.125 | 4 (≈ 4.32 µM) | 8 (≈ 8.65 µM) | 1 (≈ 1.08 µM) | 2 (≈ 2.16 µM) | 16 (≈ 17.3 µM) | 8 (≈ 8.65 µM)
CC[C@H]1OC(=O)[C@H](C)[C@@H](O[C@H]2C[C@@](C)(OC)[C@@H](O)[C@H](C)O2)[C@H](C)[C@@H](O[C@@H]2O[C@H](C)C[C@H](N(C)C)[C@H]2O)[C@](C)(O)C[C@@H](C)CN(CCCNC(=S)NCc2ccccc2)[C@H](C)[C@@H](O)[C@]1(C)O | 0.5 (≈ 0.531 µM) | ≤ 0.125 | 8 (≈ 8.5 µM) | 64 (≈ 68 µM) | ≤ 0.125 | 4 (≈ 4.25 µM) | 4 (≈ 4.25 µM) | 1 (≈ 1.06 µM) | 2 (≈ 2.12 µM) | 8 (≈ 8.5 µM) | 16 (≈ 17 µM)
CC[C@H]1OC(=O)[C@H](C)[C@@H](O[C@H]2C[C@@](C)(OC)[C@@H](O)[C@H](C)O2)[C@H](C)[C@@H](O[C@@H]2O[C@H](C)C[C@H](N(C)C)[C@H]2O)[C@](C)(O)C[C@@H](C)CN(CCCN(CCC#N)C(=O)Nc2ccccc2)[C@H](C)[C@@H](O)[C@]1(C)O | 1 (≈ 1.04 µM) | ≤ 0.125 | 32 (≈ 33.2 µM) | > 64 | ≤ 0.125 | 16 (≈ 16.6 µM) | 32 (≈ 33.2 µM) | 4 (≈ 4.15 µM) | 8 (≈ 8.3 µM) | 32 (≈ 33.2 µM) | 32 (≈ 33.2 µM)
